Results from ChEMBL document CHEMBL4811308, “Design, synthesis and broad spectrum antibreast cancer activity of diarylindoles via induction of apoptosis in aggressive breast cancer cells” (Bioorg Med Chem, 2021).
Active and inactive are the calls of the source. No cut-off for these calls is given here.

Experiments:
MCF7 = experiment: Cytotoxicity against human MCF7 cells assessed as reduction in cell viability incubated for 24 hrs by MTT assay; type: functional, cell-based; conditions: MCF7, 24 h
In short: (§1)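 MTT viability: cells seeded at 1 × 10^4/well, grown 24 h, then exposed to a concentration range of compound for 24 h. MTT (5 mg/mL stock) added for 3 h, formazan dissolved in DMSO, absorbance read at 540 nm.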

MDA-MB-231 [1] = experiment: Cytotoxicity against human MDA-MB-231 cells assessed as reduction in cell viability incubated for 24 hrs by MTT assay; type: functional, cell-based; conditions: MDA-MB-231, 24 h; in short: as §1
HEK293 = experiment: Cytotoxicity against human HEK293 cells assessed as reduction in cell viability incubated for 24 hrs by MTT assay; type: cell-based; conditions: HEK293, 24 h; in short: as §1
MDA-MB-231 [2] = experiment: Induction of cell cycle arrest in human MDA-MB-231 cells assessed as accumulation at G2/M phase at 2 uM incubated for 24 hrs by PI staining based flow cytometry analysis (reference value: 4.35 to 19.56 %); type: functional
MDA-MB-231 [3] = experiment: Induction of cell cycle arrest in human MDA-MB-231 cells assessed as accumulation at G0/G1 phase at 4 uM incubated for 24 hrs by PI staining based flow cytometry analysis (reference value: 23.74 to 46.27 %); type: functional
MDA-MB-231 [4] = experiment: Induction of cell cycle arrest in human MDA-MB-231 cells assessed as accumulation at G2/M phase at 4 uM incubated for 24 hrs by PI staining based flow cytometry analysis (reference value: 4.35 to 19.56 %); type: functional
MDA-MB-231 [5] = experiment: Induction of apoptosis in human MDA-MB-231 cells assessed as viable cells at 2 uM incubated for 24 hrs by annexin-V-FITC and PI staining based flow cytometry analysis (reference value: 95.27 to 97.16 %); type: functional; conditions: read-out: Activity
MDA-MB-231 [6] = experiment: Induction of apoptosis in human MDA-MB-231 cells assessed as viable cells at 6 uM incubated for 24 hrs by annexin-V-FITC and PI staining based flow cytometry analysis (reference value: 95.27 to 97.16 %); type: functional; conditions: read-out: Activity
MDA-MB-231 [7] = experiment: Induction of apoptosis in human MDA-MB-231 cells assessed as early apoptotic cells at 6 uM incubated for 24 hrs by annexin-V-FITC and PI staining based flow cytometry analysis (reference value: 0.28 to 4.68 %); type: functional
In short: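 MDA-MB-231 cells (1 × 10^6) grown 24 h in six-well plates, then treated for 24 h. Cells trypsinized, PBS-washed and stained with Annexin V-FITC/PI in binding buffer for 10 min in the dark at room temperature. Early/late apoptotic fractions quantified by flow cytometry.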

MDA-MB-231 [8] = experiment: Induction of apoptosis in human MDA-MB-231 cells assessed as necrotic cells at 6 uM incubated for 24 hrs by annexin-V-FITC and PI staining based flow cytometry analysis (reference value: 0.01 to 0.8 %); type: functional
MDA-MB-231 [9] = experiment: Induction of mitochondrial membrane depolarization in human MDA-MB-231 cells at 2 to 6 uM incubated for 24 hrs by JC-1 staining based flow cytometry analysis; type: functional, cell-based; conditions: dose 2-6 µM
In short: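 Mitochondrial potential measured in MDA-MB-231 cells (1 × 10^6) seeded in six-well plates for 24 h and treated 24 h. Trypsinized cells PBS-washed and stained with 5 µg/ml JC-1 for 30 min in dark at room temperature. Resuspended in PBS and read by flow cytometry as red aggregate versus monomer fluorescence.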

MDA-MB-231 [10] = experiment: Induction of ROS production in human MDA-MB-231 cells at 2 to 6 uM incubated for 24 hrs by DCFH-DA staining based flow cytometry analysis; type: functional, cell-based; conditions: dose 2-6 µM
In short: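 MDA-MB-231 cells (1 × 10^6) seeded in 6-well plates for 24 h, then treated at several concentrations for 24 h. Cells trypsinized, fixed in cold methanol, stained with 30 µg/mL DCFH-DA for 30 min in the dark at room temperature, and analysed by flow cytometry.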

MDA-MB-231 [11] = experiment: Cytotoxicity against human MDA-MB-231 cells assessed as reduction in cell viability at 2 to 6 uM incubated for 24 hrs in presence of NAC by MTT assay; type: functional, cell-based; conditions: dose 2-6 µM
In short: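 MDA-MB-231 cells pretreated 2 h with 10 mM N-acetylcysteine, then exposed to compound for 24 h. Viability by MTT (3 h), formazan in DMSO, absorbance at 540 nm. Three independent experiments, mean ± S.E.M.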

[12] = biological target: Estrogen receptor beta (Homo sapiens) (UniProt Q92731); experiment: Transactivation of ERbeta (unknown origin) transfected in human MDA-MB-231 cells at 1 uM by dual luciferase receptor assay; type: cell-based
In short: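 MDA-MB-231 cells grown to 80-90% confluency, transfected with 500 ng of ERα (pSG5 mERα) or ERβ (pSG5-hERβ) expression vector plus pRL-SV40 Renilla for normalization, then reseeded. Cells incubated with E2 (100 nM), compound at 1 µM, or tamoxifen at 1 µM. Dual luciferase readout reported as percent normalized RLU, triplicate experiments with three replicates each.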

Tubulin (Homo sapiens) = Tubulin (Homo sapiens) (UniProt P68371+Q9H4B7+P0DPH7+P68366+Q13509+Q71U36+P04350+Q3ZCM7+P07437+P68363+Q9BQE3+Q6PEY2+Q13885+Q9BVA1+Q9BUF5); experiment: Induction of tubulin polymerization (unknown origin) at 10 uM incubated for 1 hr by spectrometric analysis; type: protein-complex assay
4T1 = experiment: Antitumor activity against mouse 4T1 cells […] in BALB/c mouse assessed as reduction in tumor growth at 10 to 20 mg/kg, po administered for 21 days and measured on day 21 relative to control; type: functional, organism-based; conditions: dose 10-20 mg/kg, time 21.0 day
In short: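 Orthotopic syngeneic model: 4T1 cells (7 × 10^5) injected into the mammary fat pad of six-week-old female Balb/c mice; randomized once tumors were measurable (1 week). Compounds in ethanol diluted in PBS, 10 or 20 mg/kg oral gavage daily for 21 days; vehicle controls. Tumor size measured twice weekly; volume = (LW²) × 0.5.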

[13] = Toxicity in BALB/c mouse xenografted with mouse 4T1 cells assessed as survival rate at 10 to 20 mg/kg, po administered for 21 days and measured on day 21; type: organism-based; conditions: in vivo, 504 h, dose 10-20 mg/kg, time 21 day
In short: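 Orthotopic syngeneic model: 4T1 cells (7 × 10^5) injected into mammary fat pad of six-week-old female Balb/c mice. Once tumours were measurable at one week, mice were randomized into ten groups. Compound was dissolved in ethanol, diluted in PBS, and given by oral gavage at 10 or 20 mg/kg daily for 21 days; vehicle controls. Body weight and tumour size were measured twice weekly.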

[14] = Acute toxicity in Swiss albino mouse assessed as triglyceride level at 50 mg/kg, po administered once and observed for 7 days (reference value: 81.12 +/- 7.75 mg/dl); type: organism-based; conditions: in vivo, 168 h, time 7 day
[15] = Acute toxicity in Swiss albino mouse assessed as mortality at 5 to 300 mg/kg, po administered once and observed for 7 days; type: organism-based; conditions: in vivo, 168 h, dose 5-300 mg/kg, time 7 day
In short: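 Acute oral toxicity per OECD guideline 423; mice 20–25 g, 3 male + 3 female per group, acclimatized 7 days at 22 ± 5 °C, 12 h light/dark. Compound dissolved in minimal DMSO, diluted in 0.7% CMC, single oral dose of 5, 50 or 300 mg/kg; controls given vehicle only. Clinical signs checked hourly on dosing day, then daily. Samples and body weights taken on day 7.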

Sequence of Estrogen receptor beta (Homo sapiens) (Q92731 whole entry): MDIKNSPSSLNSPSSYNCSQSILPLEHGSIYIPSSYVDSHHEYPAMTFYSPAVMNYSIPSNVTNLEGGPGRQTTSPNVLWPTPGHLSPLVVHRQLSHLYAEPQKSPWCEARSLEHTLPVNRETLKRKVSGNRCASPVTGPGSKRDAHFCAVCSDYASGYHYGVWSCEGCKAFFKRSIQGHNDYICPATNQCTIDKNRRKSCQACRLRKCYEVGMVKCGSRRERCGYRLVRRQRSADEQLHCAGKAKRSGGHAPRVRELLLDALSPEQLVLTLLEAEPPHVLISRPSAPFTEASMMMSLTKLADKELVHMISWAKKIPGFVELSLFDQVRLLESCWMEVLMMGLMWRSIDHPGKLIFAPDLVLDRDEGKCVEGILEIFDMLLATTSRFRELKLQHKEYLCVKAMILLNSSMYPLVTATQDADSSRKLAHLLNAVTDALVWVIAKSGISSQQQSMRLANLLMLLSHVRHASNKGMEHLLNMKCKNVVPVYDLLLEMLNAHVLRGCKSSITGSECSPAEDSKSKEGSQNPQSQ

Structure (SMILES) | IC50 (MCF7) [µM] | IC50 (MDA-MB-231 [1]) [µM] | IC50 (HEK293) [µM] | Activity (MDA-MB-231 [2]) [%] | Activity (MDA-MB-231 [3]) [%] | Activity (MDA-MB-231 [4]) [%] | viability at 2 µM (MDA-MB-231 [5]) [%] | viability at 6 µM (MDA-MB-231 [6]) [%] | Activity (MDA-MB-231 [7]) [%] | Activity (MDA-MB-231 [8]) [%] | Activity (MDA-MB-231 [9]) | Activity (MDA-MB-231 [10]) | Activity (MDA-MB-231 [11]) | Activity [12] | Activity (Tubulin (Homo sapiens)) | Activity (4T1) | Activity [13] | Activity ([12]; filed as activator) | Activity [14] [mg/dL] | Activity [15]
COc1ccc2c(c1)c(Cc1ccc(OCCN3CCCCC3)cc1)c(-c1cc(OC)c(OC)c(OC)c1)n2Cc1ccc(OCCN2CCCCC2)cc1 | 6.48 | 2.42 | 30.5 | 12.45 | 55.16 | 15.43 | 81.5 | 44.6 | 17.19 | 0.55 | Active | Active | inactive | inactive | Active | Active | Non-Toxic |  |  | 
CCN(CC)CCOc1ccc(Cc2c(-c3cc(OC)c(OC)c(OC)c3)n(Cc3ccc(OCCN(CC)CC)cc3)c3ccc(OC)cc23)cc1 | 6.36 | 2.34 | 25.4 | 10.07 | 53.87 | 8.09 | 88.2 | 69.7 | 14.01 | 2.09 | Active | Active | inactive |  | Active | Active | Non-Toxic | Active |  | 
COc1ccc2c(c1)c(Cc1ccc(OC(C)CN(C)C)cc1)c(-c1cc(OC)c(OC)c(OC)c1)n2Cc1ccc(OC(C)CN(C)C)cc1 (configuration not stated) | 7.06 | 3.88 | 21.8 | 12.85 | 46.54 | 9.55 | 72.5 | 45.8 | 20.52 | 7.58 | Active | Active | inactive |  | Active | Active | Non-Toxic | Active | 83.99 | Non-Toxic
COc1ccc2c(c1)c(Cc1ccc(OCCN(C)C)cc1)c(-c1cc(OC)c(OC)c(OC)c1)n2Cc1ccc(OCCN(C)C)cc1 | 4.48 | 3.78 | 24.5 | 0.79 | 61.13 | 0.22 | 80.7 | 36.2 | 39.6 | 9.08 | Active | Active | inactive |  | Active | Active | Non-Toxic | Active | 91.7 | Non-Toxic
